Experimental data published in ChEMBL document CHEMBL1833929, “Design, synthesis and anticancer activity of novel dihydrobenzofuro[4,5-b][1,8]naphthyridin-6-one derivatives” (Bioorg Med Chem Lett, 2011).

Key:
PC-3 [1] = assay: Cytotoxicity against androgen receptor-negative human PC3 cells after 48 hrs by MTT assay; format: functional, cell-based; conditions: PC-3, 48 h
How it was run: (§1)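 Cells kept in RPMI-1640 with 10% heat-inactivated FBS, 1.25 mM HEPES and 1% penicillin/streptomycin. Seeded at 2×10^3 cells/well and grown 48 h, then treated with a range of concentrations for 24 or 48 h. MTT (5 mg/mL) added for 4 h at 37 °C, formazan dissolved in DMSO, absorbance read at 540 nm. Triplicate. IC50 from log concentration vs % viability loss; doxorubicin reference.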

PC-3 [2] = assay: Cytotoxicity against androgen receptor-negative human PC3 cells after 24 hrs by MTT assay; format: functional, cell-based; conditions: PC-3, 24 h; how it was run: as §1
DU-145 [3] = assay: Cytotoxicity against human DU145 cells after 48 hrs by MTT assay; format: functional, cell-based; conditions: DU-145, 48 h; how it was run: as §1
DU-145 [4] = assay: Cytotoxicity against human DU145 cells after 24 hrs by MTT assay; format: functional, cell-based; conditions: DU-145, 24 h; how it was run: as §1
LNCaP [5] = assay: Cytotoxicity against androgen receptor-positive human LNCAP cells after 48 hrs by MTT assay; format: functional, cell-based; how it was run: as §1
LNCaP [6] = assay: Cytotoxicity against androgen receptor-positive human LNCAP cells after 24 hrs by MTT assay; format: functional, cell-based; how it was run: as §1
[7] = Cytotoxicity against human MCF7/ADR cells after 24 hrs by MTT assay; format: functional, cell-based; conditions: NCI/ADR-RES; how it was run: as §1
[8] = Cytotoxicity against human MCF7/ADR cells after 48 hrs by MTT assay; format: functional, cell-based; conditions: NCI/ADR-RES; how it was run: as §1
MCF7 [9] = assay: Cytotoxicity against estrogen receptor-positive human MCF7 cells after 24 hrs by MTT assay; format: functional, cell-based; conditions: MCF7, 24 h; how it was run: as §1
MCF7 [10] = assay: Cytotoxicity against estrogen receptor-positive human MCF7 cells after 48 hrs by MTT assay; format: functional, cell-based; conditions: MCF7, 48 h; how it was run: as §1
[11] = Cell cycle arrest in human MCF7/ADR cells assessed as accumulation at G1 phase at 0.05 uM after 48 hrs using propidium iodide staining by flow cytometry (reference value: 62.15 +/- 3.14 %); format: functional, cell-based; conditions: NCI/ADR-RES
How it was run: (§2)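 MCF-7/ADR cells exposed to test agent for 48 h, collected, washed and suspended in cold PBS. Fixed in chilled 75% methanol, then stained with PI solution (100 µg/mL RNase, 10 µg/mL PI in PBS). Phase distribution (G1, S, G2/M) determined by flow cytometry. Mean ± SEM of three independent experiments; one-way ANOVA with Newman–Keuls post hoc test, p<0.05.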

[12] = Cell cycle arrest in human MCF7/ADR cells assessed as accumulation at G1 phase at 0.1 uM after 48 hrs using propidium iodide staining by flow cytometry (reference value: 62.15 +/- 3.14 %); format: functional, cell-based; conditions: NCI/ADR-RES; how it was run: as §2
[13] = Cell cycle arrest in human MCF7/ADR cells assessed as accumulation at G1 phase at 0.2 uM after 48 hrs using propidium iodide staining by flow cytometry (reference value: 62.15 +/- 3.14 %); format: functional, cell-based; conditions: NCI/ADR-RES; how it was run: as §2
[14] = Cell cycle arrest in human MCF7/ADR cells assessed as accumulation at S phase at 0.05 uM after 48 hrs using propidium iodide staining by flow cytometry (reference value: 15.34 +/- 0.98 %); format: functional, cell-based; conditions: NCI/ADR-RES; how it was run: as §2
[15] = Cell cycle arrest in human MCF7/ADR cells assessed as accumulation at S phase at 0.1 uM after 48 hrs using propidium iodide staining by flow cytometry (reference value: 15.34 +/- 0.98 %); format: functional, cell-based; conditions: NCI/ADR-RES; how it was run: as §2
[16] = Cell cycle arrest in human MCF7/ADR cells assessed as accumulation at S phase at 0.2 uM after 48 hrs using propidium iodide staining by flow cytometry (reference value: 15.34 +/- 0.98 %); format: functional, cell-based; conditions: NCI/ADR-RES; how it was run: as §2
[17] = Cell cycle arrest in human MCF7/ADR cells assessed as accumulation at G2/M phase at 0.05 uM after 48 hrs using propidium iodide staining by flow cytometry (reference value: 22.51 +/- 1.5 %); format: functional, cell-based; conditions: NCI/ADR-RES; how it was run: as §2
[18] = Cell cycle arrest in human MCF7/ADR cells assessed as accumulation at G2/M phase at 0.1 uM after 48 hrs using propidium iodide staining by flow cytometry (reference value: 22.51 +/- 1.5 %); format: functional, cell-based; conditions: NCI/ADR-RES; how it was run: as §2
[19] = Cell cycle arrest in human MCF7/ADR cells assessed as accumulation at G2/M phase at 0.2 uM after 48 hrs using propidium iodide staining by flow cytometry (reference value: 22.51 +/- 1.5 %); format: functional, cell-based; conditions: NCI/ADR-RES; how it was run: as §2
MCF7 [20] = assay: Ratio of doxorubicin IC50 to compound IC50 for estrogen receptor-positive human MCF7 cells after 48 hrs by MTT assay; format: functional
LNCaP [21] = assay: Ratio of IC50 for androgen receptor-negative human PC3 cells to IC50 for androgen receptor-positive human LNCAP cells; format: functional
DU-145 [22] = assay: Ratio of IC50 for androgen receptor-negative human PC3 cells to IC50 for human DU145 cells; format: functional
NCI/ADR-RES = assay: Ratio of IC50 for androgen receptor-negative human PC3 cells to IC50 for human MCF7/ADR cells; format: functional
MCF7 [23] = assay: Ratio of IC50 for androgen receptor-negative human PC3 cells to IC50 for estrogen receptor-positive human MCF7 cells; format: functional
[24] = Cell cycle arrest in human MCF7/ADR cells assessed as accumulation at G1 phase at 5 uM after 48 hrs using propidium iodide staining by flow cytometry (reference value: 62.15 +/- 3.14 %); format: functional, cell-based; conditions: NCI/ADR-RES; how it was run: as §2
[25] = Cell cycle arrest in human MCF7/ADR cells assessed as accumulation at S phase at 5 uM after 48 hrs using propidium iodide staining by flow cytometry (reference value: 15.34 +/- 0.98 %); format: functional, cell-based; conditions: NCI/ADR-RES; how it was run: as §2
[26] = Cell cycle arrest in human MCF7/ADR cells assessed as accumulation at G2/M phase at 5 uM after 48 hrs using propidium iodide staining by flow cytometry (reference value: 22.51 +/- 1.5 %); format: functional, cell-based; conditions: NCI/ADR-RES; how it was run: as §2

SMILES | IC50 (PC-3 [1]) [nM] | IC50 (PC-3 [2]) [nM] | IC50 (DU-145 [3]) [nM] | IC50 (DU-145 [4]) [nM] | IC50 (LNCaP [5]) [nM] | IC50 (LNCaP [6]) [nM] | IC50 [7] [nM] | IC50 [8] [nM] | IC50 (MCF7 [9]) [nM] | IC50 (MCF7 [10]) [nM] | Activity [11] [%] | Activity [12] [%] | Activity [13] [%] | Activity [14] [%] | Activity [15] [%] | Activity [16] [%] | Activity [17] [%] | Activity [18] [%] | Activity [19] [%] | other results
COc1cc2c(c3c1c(=O)c1cccnc1n3C)C[C@H]([C@]1(C)CO1)O2 (racemic) | 2150 | 4670 | 840 | 2360 | 860 | 2480 | 2210 | 920 | 1840 | 1020 | 68.4 | 64.6 | 55.2 | 11.2 | 13.6 | 16.6 | 20.5 | 21.8 | 28.3 | Ratio IC50 (MCF7 [20]): 1.5; Ratio IC50 (LNCaP [21]): 2; Ratio IC50 (DU-145 [22]): 2; Ratio IC50 (NCI/ADR-RES): 2; Ratio IC50 (MCF7 [23]): 2
COc1cc2c(c3c1c(=O)c1cccnc1n3C)C[C@H]([C@@]1(C)CO1)O2 (racemic) | 300 | 560 | 150 | 550 | 140 | 480 | 490 | 150 | 660 | 260 | 63.5 | 57.4 | 51.2 | 12.4 | 8.97 | 7.68 | 24.1 | 33.7 | 41.1 | –
COc1cccc2c1C(=O)c1c(O)c3c(c(O)c1C2=O)C[C@@](O)(C(=O)CO)C[C@@H]3O[C@H]1C[C@H](N)[C@H](O)[C@H](C)O1 [DOXORUBICIN] | 1220 | 4100 | 580 | 6240 | 1660 | 7420 | > 20000 | 13600 | – | – | – | – | – | – | – | – | – | – | – | Activity [24]: 53.3%; Activity [25]: 21.9%; Activity [26]: 24.6%
